# The source made the active and inactive calls. The calls are words filed in the database; no cut-off is given here.
# How the values were obtained:
# [1] = system: HT-29; assay: Induction of cell cycle arrest in human HT-29 cells assessed as accumulation of cells at G0/G1 phase at 4 uM incubated for 24 hrs by RNase/PI staining based flow cytometry analysis (reference value: 50.206%); assay type: functional
# [2] = system: HT-29; assay: Induction of cell cycle arrest in human HT-29 cells assessed as accumulation of cells at S phase at 4 uM incubated for 24 hrs by RNase/PI staining based flow cytometry analysis (reference value: 17.934 %); assay type: functional
# [3] = system: HT-29; assay: Induction of cell cycle arrest in human HT-29 cells assessed as accumulation of cells at G2/M phase at 4 uM incubated for 24 hrs by RNase/PI staining based flow cytometry analysis (reference value: 23.695 %); assay type: functional
# [4] = system: HT-29; assay: Induction of mitochondrial damage in human HT-29 cells assessed as increase in monomer formation at 4 uM incubated for 24 hrs by JC-1 staining based flow cytometry analysis; assay type: functional, cell-based
# Summary of the method: (§1)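 HT-29 cells exposed 24 h to test agent at 1, 2 or 4 μM, then stained with JC-1. Flow cytometry scored the % of cells in JC-1 aggregate versus monomer populations. Treated groups were compared with untreated control by two-way ANOVA with Tukey's post hoc test.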
# [5] = system: HT-29; assay: Induction of apoptosis in human HT29 cells assessed as increase in early apoptotic cells at 4 uM incubated for 24 hrs by annexin V/PI staining based flow cytometry analysis; assay type: functional, cell-based
# Summary of the method: (§2)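 Annexin/PI double staining of HT-29 cells after 24 h exposure at 1, 2 or 4 μM. Flow cytometry gated early apoptotic, late apoptotic and necrotic populations, reported as % of cells. Comparison to untreated control used two-way ANOVA followed by Tukey's post hoc analysis.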
# [6] = system: HT-29; assay: Induction of ROS generation in human HT-29 cells at 4 uM by CM-H2DCFDA fluorescent probe based flow cytometry analysis (reference value: 0.528%); assay type: functional
# [7] = system: HT-29; assay: Inhibition of APC protein expression in human HT-29 cells at 4 uM incubated for 72 hrs by Western blot analysis; assay type: functional, cell-based
# [8] = system: HT-29; assay: Inhibition of AXIN-1 protein expression in human HT-29 cells at 4 uM incubated for 72 hrs by Western blot analysis; assay type: functional, cell-based
# [9] = system: HT-29; assay: Inhibition of AXIN-2 protein expression in human HT-29 cells at 4 uM incubated for 72 hrs by Western blot analysis; assay type: functional, cell-based
# [10] = system: HT-29; assay: Inhibition of phosphorylated GSK-3beta protein expression in human HT-29 cells at 4 uM incubated for 72 hrs by Western blot analysis; assay type: functional, cell-based
# [11] = system: HT-29; assay: Inhibition of GSK-3beta protein expression in human HT-29 cells at 4 uM incubated for 72 hrs by Western blot analysis; assay type: functional, cell-based
# [12] = system: HT-29; assay: Inhibition of PI3K-p85 protein expression in human HT-29 cells at 4 uM incubated for 72 hrs by Western blot analysis; assay type: functional, cell-based
# [13] = system: HT-29; assay: Induction of mitochondrial damage in human HT-29 cells assessed as increase in monomer formation at 1 uM incubated for 24 hrs by JC-1 staining based flow cytometry analysis; assay type: functional, cell-based; summary of the method: as §1
# [14] = system: HT-29; assay: Induction of apoptosis in human HT29 cells assessed as increase in early apoptotic cells at 1 uM incubated for 24 hrs by annexin V/PI staining based flow cytometry analysis; assay type: functional, cell-based; summary of the method: as §2
# [15] = system: HT-29; assay: Induction of apoptosis in human HT29 cells assessed as increase in late apoptotic cells at 1 uM incubated for 24 hrs by annexin V/PI staining based flow cytometry analysis; assay type: functional, cell-based; summary of the method: as §2
# [16] = system: HT-29; assay: Downregulation of beta-catenin protein expression in human HT-29 cells at 1 uM by immunostaining based confocal microscopic analysis; assay type: functional, cell-based
# [17] = molecular target: 182 kDa tankyrase-1-binding protein (Homo sapiens) (UniProt Q9C0C2); assay: Inhibition of TAB-182 phosphorylation in human HT-29 cells at 1 uM incubated for 72 hrs by Western blot analysis; assay type: cell-based
# 182 kDa tankyrase-1-binding protein (Homo sapiens), sequence (Q9C0C2 whole entry): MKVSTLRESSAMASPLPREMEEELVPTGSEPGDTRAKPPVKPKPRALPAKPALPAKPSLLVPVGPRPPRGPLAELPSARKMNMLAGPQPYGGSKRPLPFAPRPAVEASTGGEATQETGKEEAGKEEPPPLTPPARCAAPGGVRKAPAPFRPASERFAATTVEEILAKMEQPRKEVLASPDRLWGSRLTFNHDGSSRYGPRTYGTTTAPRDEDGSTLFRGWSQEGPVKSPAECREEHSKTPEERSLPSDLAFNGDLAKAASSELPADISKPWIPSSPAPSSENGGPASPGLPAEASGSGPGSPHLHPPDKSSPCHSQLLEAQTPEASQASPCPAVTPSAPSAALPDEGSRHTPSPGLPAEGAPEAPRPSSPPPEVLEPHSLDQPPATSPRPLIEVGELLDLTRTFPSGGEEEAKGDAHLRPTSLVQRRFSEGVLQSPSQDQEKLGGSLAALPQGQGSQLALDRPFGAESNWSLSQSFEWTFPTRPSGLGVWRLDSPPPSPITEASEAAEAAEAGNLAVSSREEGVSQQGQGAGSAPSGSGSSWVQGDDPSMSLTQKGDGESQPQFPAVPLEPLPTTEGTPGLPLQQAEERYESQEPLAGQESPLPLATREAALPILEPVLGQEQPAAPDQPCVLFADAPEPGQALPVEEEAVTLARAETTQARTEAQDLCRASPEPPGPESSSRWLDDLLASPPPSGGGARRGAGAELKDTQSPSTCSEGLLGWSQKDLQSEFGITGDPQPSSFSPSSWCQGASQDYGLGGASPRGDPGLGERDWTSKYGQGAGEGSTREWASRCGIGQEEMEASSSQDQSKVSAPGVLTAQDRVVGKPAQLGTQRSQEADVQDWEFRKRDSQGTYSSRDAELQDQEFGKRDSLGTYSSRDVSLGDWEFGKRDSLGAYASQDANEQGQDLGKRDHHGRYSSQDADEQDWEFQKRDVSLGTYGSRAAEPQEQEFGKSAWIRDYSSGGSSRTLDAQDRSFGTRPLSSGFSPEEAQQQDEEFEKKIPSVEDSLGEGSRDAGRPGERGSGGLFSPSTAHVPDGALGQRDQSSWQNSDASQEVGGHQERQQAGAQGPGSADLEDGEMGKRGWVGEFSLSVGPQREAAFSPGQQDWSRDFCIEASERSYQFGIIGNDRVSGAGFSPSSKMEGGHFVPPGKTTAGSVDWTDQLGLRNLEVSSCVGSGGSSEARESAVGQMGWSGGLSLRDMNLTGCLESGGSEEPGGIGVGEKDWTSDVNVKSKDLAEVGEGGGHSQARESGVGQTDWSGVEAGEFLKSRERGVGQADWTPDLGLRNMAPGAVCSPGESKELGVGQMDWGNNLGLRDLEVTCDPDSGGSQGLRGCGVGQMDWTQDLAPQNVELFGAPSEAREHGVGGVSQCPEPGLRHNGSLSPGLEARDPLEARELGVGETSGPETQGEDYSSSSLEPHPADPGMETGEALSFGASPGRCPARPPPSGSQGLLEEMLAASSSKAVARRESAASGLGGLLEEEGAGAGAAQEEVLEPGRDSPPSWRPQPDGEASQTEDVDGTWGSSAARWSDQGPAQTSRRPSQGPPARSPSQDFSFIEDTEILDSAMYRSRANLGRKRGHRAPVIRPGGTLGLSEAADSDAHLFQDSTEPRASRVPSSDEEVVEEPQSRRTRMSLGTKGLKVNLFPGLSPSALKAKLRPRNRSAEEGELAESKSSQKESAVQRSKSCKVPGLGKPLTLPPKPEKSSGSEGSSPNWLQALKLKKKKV
# [18] = molecular target: Glycogen synthase kinase-3 beta (Homo sapiens) (UniProt P49841); assay: Inhibition of GSK3beta phosphorylation in human HT-29 cells at 1 uM incubated for 72 hrs by Western blot analysis; assay type: cell-based
# Glycogen synthase kinase-3 beta (Homo sapiens), sequence (P49841 whole entry, looked up): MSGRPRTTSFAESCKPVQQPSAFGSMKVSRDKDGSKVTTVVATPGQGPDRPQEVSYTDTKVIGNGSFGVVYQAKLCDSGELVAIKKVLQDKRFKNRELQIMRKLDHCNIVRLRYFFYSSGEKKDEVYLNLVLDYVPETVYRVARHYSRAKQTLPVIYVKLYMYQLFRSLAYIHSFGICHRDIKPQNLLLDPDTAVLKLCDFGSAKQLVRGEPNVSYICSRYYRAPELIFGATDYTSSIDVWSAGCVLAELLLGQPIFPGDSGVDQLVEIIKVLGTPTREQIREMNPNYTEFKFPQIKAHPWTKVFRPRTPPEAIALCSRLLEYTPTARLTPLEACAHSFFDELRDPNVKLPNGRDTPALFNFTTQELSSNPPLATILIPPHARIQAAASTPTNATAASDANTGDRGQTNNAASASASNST
# [19] = system: HT-29; assay: Inhibition of APC protein expression in human HT-29 cells at 1 uM incubated for 72 hrs by Western blot analysis; assay type: functional, cell-based
# [20] = system: HT-29; assay: Inhibition of AXIN-1 protein expression in human HT-29 cells at 1 uM incubated for 72 hrs by Western blot analysis; assay type: functional, cell-based
# [21] = system: HT-29; assay: Inhibition of beta-actin protein expression in human HT-29 cells at 1 uM incubated for 72 hrs by Western blot analysis; assay type: functional, cell-based
# [22] = system: HT-29; assay: Inhibition of phosphorylated GSK-3beta protein expression in human HT-29 cells at 1 uM incubated for 72 hrs by Western blot analysis; assay type: functional, cell-based
# [23] = system: HT-29; assay: Inhibition of GSK-3beta protein expression in human HT-29 cells at 1 uM incubated for 72 hrs by Western blot analysis; assay type: functional, cell-based
# [24] = system: HT-29; assay: Inhibition of phosphorylated PI3K-p85 protein expression in human HT-29 cells at 1 uM incubated for 72 hrs by Western blot analysis; assay type: functional, cell-based
# [25] = system: HT-29; assay: Inhibition of AKT protein expression in human HT-29 cells at 1 uM incubated for 72 hrs by Western blot analysis; assay type: functional, cell-based
# [26] = system: HT-29; assay: Induction of cell cycle arrest in human HT-29 cells assessed as accumulation of cells at G0/G1 phase at 2 uM incubated for 24 hrs by RNase/PI staining based flow cytometry analysis (reference value: 50.206%); assay type: functional
# [27] = system: HT-29; assay: Induction of cell cycle arrest in human HT-29 cells assessed as accumulation of cells at G2/M phase at 2 uM incubated for 24 hrs by RNase/PI staining based flow cytometry analysis (reference value: 23.695 %); assay type: functional
# [28] = system: HT-29; assay: Induction of cell cycle arrest in human HT-29 cells assessed as accumulation of cells at subG1 phase at 2 uM incubated for 24 hrs by RNase/PI staining based flow cytometry analysis (reference value: 1.798%); assay type: functional
# [29] = system: HT-29; assay: Induction of apoptosis in human HT29 cells assessed as increase in late apoptotic cells at 2 uM incubated for 24 hrs by annexin V/PI staining based flow cytometry analysis; assay type: functional, cell-based; summary of the method: as §2
# [30] = molecular target: Phosphatidylinositol 3-kinase regulatory subunit alpha (Homo sapiens) (UniProt P27986); assay: Inhibition of PI3K-P85 phosphorylation in human HT-29 cells at 2 uM incubated for 72 hrs by Western blot analysis; assay type: cell-based
# Phosphatidylinositol 3-kinase regulatory subunit alpha (Homo sapiens), sequence (P27986 whole entry): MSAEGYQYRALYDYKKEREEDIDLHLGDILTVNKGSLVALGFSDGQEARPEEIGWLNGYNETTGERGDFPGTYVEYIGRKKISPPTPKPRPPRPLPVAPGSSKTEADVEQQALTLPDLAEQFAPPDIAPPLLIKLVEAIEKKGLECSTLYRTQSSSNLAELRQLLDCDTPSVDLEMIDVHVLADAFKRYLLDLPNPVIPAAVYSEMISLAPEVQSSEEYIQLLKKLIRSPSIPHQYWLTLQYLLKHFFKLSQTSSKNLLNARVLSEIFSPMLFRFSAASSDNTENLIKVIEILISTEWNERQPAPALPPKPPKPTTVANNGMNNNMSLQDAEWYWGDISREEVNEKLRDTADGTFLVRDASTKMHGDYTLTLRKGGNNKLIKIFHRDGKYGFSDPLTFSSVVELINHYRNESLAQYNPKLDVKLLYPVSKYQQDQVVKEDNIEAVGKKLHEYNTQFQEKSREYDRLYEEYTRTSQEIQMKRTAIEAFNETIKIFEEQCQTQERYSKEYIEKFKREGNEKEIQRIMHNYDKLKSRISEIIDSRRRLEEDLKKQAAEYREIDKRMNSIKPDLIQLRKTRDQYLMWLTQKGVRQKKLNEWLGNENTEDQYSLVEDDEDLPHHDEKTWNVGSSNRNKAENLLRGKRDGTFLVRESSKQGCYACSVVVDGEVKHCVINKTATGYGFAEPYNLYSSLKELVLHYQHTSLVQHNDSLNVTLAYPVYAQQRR
# [31] = system: HT-29; assay: Inhibition of APC protein expression in human HT-29 cells at 2 uM incubated for 72 hrs by Western blot analysis; assay type: functional, cell-based
# [32] = system: HT-29; assay: Inhibition of TAB-182 protein expression in human HT-29 cells at 2 uM incubated for 72 hrs by Western blot analysis; assay type: functional, cell-based
# [33] = system: HT-29; assay: Inhibition of phosphorylated GSK-3beta protein expression in human HT-29 cells at 2 uM incubated for 72 hrs by Western blot analysis; assay type: functional, cell-based
# [34] = system: HT-29; assay: Inhibition of GSK-3beta protein expression in human HT-29 cells at 2 uM incubated for 72 hrs by Western blot analysis; assay type: functional, cell-based
# [35] = system: HT-29; assay: Inhibition of phosphorylated PI3K-p85 protein expression in human HT-29 cells at 2 uM incubated for 72 hrs by Western blot analysis; assay type: functional, cell-based
# [36] = system: HT-29; assay: Inhibition of pan-AKT protein expression in human HT-29 cells at 2 uM incubated for 72 hrs by Western blot analysis; assay type: functional, cell-based
# [37] = system: HT-29; assay: Inhibition of AKT protein expression in human HT-29 cells at 2 uM incubated for 72 hrs by Western blot analysis; assay type: functional, cell-based
compound,measurement,setting,value
COc1cccc(-n2c(SCCc3c[nH]c4ccccc34)nnc2-c2ccncc2)c1,Activity,[1],42.657%
same,Activity,[2],20.837%
same,Activity,[3],22.943%
same,Activity,[4],Active
same,Activity,[5],Active
same,Activity,[6],2.467%
same,inhibition,[7],Active
same,inhibition,[8],Active
same,inhibition,[9],Active
same,inhibition,[10],Active
same,inhibition,[11],Active
same,inhibition,[12],Active
COc1ccc(-n2c(SCCc3c[nH]c4ccccc34)nnc2-c2ccncc2)cc1,Activity,[13],Active
same,Activity,[14],Active
same,Activity,[15],Active
same,Activity,[16],Active
same,inhibition,[17],Active
same,inhibition,[18],Active
same,inhibition,[19],Active
same,inhibition,[20],Active
same,inhibition,[21],Active
same,inhibition,[22],Active
same,inhibition,[23],Active
same,inhibition,[24],Active
same,inhibition,[25],Active
Fc1ccccc1-n1c(SCCc2c[nH]c3ccccc23)nnc1-c1ccncc1,Activity,[26],67.66%
same,Activity,[27],18.982%
same,Activity,[28],0.854%
same,Activity,[29],Active
same,inhibition,[30],Active
same,inhibition,[31],Active
same,inhibition,[32],Active
same,inhibition,[33],Active
same,inhibition,[34],Active
same,inhibition,[35],Active
same,inhibition,[36],Active
same,inhibition,[37],Active
